Source: PubChem (several laboratories)
Casp6 inh: human caspase-6 inhibitors, primary screen, biochemical, VEID-R110 fluorescence, single point, set 2. purified caspase-6, Z-VEID-R110 cleavage fluorescence. inhibition, % at 12.5 µM. 350,000 tested, 0.53% active. AID 686996, 2013;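 active = mean inhibition across replicates at least about 35%, with every replicate also reaching that limit, limit read from the data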;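 note: 0% = median of neutral control wells and 100% = no fluorescence left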
UHRF1 binding: UHRF1 methylated DNA binding inhibitors, primary screen, counter-screen for MBD2 inhibitor project, biochemical, TR-FRET, human UHRF1, single concentration; UHRF1 binding to methylated oligo; 370,000 tested, 0.75% active; inhibition, % at 4.4 µM; AID 687016, 2013; in the data active = inhibition above about 21%;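 note: UHRF1 SRA domain binding a hemimethylated CpG hairpin DNA probe; 0% = median of test compound wells and 100% = reference inhibitor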
MBD2 DNA inh: inhibitors of MBD2 binding to methylated DNA, primary screen, biochemical, TR-FRET, DNA-binding domain, human; MBD2 binding to methylated oligonucleotide; inhibition, % at 4.4 µM; 370,000 tested, 0.31% active; AID 686964, 2013; in the data active = inhibition above about 13%
TDP2 inh: human TDP2 enzyme inhibitors, primary screen, biochemical, epi absorbance, recombinant enzyme; Tyrosyl-DNA phosphodiesterase 2 (Homo sapiens), O95551; T5PNP hydrolysis, p-nitrophenol absorbance 415 nm; 370,000 tested, 0.34% active; inhibition, % at 12.8 µM;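 active = inhibition above the mean of all tested compounds plus 3 SD, set per campaign, cut at about 25% in these data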;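 note: 0% = DMSO with enzyme and 100% = buffer with substrate but no TDP2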
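Assay system: recombinant human TDP2 / Reagent: T5PNP substrate at 5 mM, a TopII-DNA adduct mimic / Measured by: epi absorbance from released p-nitrophenol / Evaluation: % inhibition relative to enzyme-containing and enzyme-free wells / Control set: enzyme-free and DMSO wells / Replicates: each compound tested once, singlicate / Schedule: enzyme reaction with compound for 2 h at 37 °C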
LEDGF integ inh: blockers of LEDGF/p75-dependent integrase strand transfer – biochemical, TR-FRET, high throughput, primary screen | HIV-1 integrase (with human LEDGF/p75) | TR-FRET IN-LEDGF/p75 DNA integration, Eu/Cy5 | inhibition, % at 3.7 µM | 370,000 tested, 0.64% active | AID 743269, 2014;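 active = inhibition above the screen-wide mean plus 3 SD, cut at about 13% in these data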;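 note: signal is the Cy5 over europium emission ratio at 671 and 618 nm; 0% = plate median of compound wells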
NSD2 inh: NSD2 histone methyltransferase inhibitors, primary screen, biochemical, AlphaScreen, single concentration, set 2; Histone-lysine N-methyltransferase NSD2 (Homo sapiens), O96028; NSD2 peptide methylation, 120 min; inhibition, % at 12.5 µM; 310,000 tested, 0.54% active; AID 743445, 2014; in the data active = inhibition above about 50%
Target sequence (O96028 whole entry, looked up): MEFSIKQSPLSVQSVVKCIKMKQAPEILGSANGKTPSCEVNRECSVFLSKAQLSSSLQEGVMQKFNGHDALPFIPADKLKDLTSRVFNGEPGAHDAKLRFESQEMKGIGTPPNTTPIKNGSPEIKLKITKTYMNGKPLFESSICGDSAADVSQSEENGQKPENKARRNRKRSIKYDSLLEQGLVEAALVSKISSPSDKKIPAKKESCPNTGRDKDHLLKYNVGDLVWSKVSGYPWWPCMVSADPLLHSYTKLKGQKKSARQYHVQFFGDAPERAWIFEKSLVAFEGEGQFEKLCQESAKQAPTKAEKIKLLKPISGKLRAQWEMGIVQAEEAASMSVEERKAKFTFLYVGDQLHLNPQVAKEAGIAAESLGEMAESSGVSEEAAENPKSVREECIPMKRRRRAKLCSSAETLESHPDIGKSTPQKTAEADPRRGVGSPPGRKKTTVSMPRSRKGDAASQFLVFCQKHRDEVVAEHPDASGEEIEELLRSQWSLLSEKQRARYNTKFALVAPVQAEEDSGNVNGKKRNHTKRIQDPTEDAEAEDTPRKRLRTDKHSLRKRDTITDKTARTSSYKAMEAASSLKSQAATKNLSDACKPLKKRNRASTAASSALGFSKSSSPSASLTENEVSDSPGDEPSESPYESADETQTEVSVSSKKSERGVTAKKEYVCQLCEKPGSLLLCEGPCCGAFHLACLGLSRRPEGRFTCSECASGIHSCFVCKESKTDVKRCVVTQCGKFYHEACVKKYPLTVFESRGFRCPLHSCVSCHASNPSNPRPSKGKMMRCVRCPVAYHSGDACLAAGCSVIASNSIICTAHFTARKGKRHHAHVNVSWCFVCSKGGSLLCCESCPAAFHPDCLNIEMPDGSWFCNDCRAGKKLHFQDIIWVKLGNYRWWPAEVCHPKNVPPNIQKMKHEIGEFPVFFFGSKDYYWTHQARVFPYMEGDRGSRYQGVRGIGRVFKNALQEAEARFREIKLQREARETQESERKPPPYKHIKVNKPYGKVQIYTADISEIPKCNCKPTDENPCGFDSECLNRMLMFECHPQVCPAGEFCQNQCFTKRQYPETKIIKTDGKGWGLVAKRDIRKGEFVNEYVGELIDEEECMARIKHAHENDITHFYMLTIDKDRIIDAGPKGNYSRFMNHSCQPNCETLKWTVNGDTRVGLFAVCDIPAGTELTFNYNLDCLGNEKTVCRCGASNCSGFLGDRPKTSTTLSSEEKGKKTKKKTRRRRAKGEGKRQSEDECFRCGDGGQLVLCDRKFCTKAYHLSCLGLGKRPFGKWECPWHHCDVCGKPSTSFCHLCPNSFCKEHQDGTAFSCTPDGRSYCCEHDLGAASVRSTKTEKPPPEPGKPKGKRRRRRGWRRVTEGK
The depositor's hits bear a star; . = no result given. Most compounds without a hit are left out; they make up all but 1.8% or so of the library.

SMILES	Casp6 inh	UHRF1 binding	MBD2 DNA inh	TDP2 inh	LEDGF integ inh	NSD2 inh
COc1ccc(C(=O)Nc2cc3c(oc2=O)CCCC3=O)cc1	44*	12	-1	-4	2	23
CS(=O)(=O)Nc1ccc2c(c1)[C@H]1C[C@@H](CC(=O)NCC3CC3)O[C@@H](CO)[C@H]1O2	-2	.	.	.	.	.
CCc1ccc(NC(=S)Nc2cc(OC)c(NC(=O)C(C)C)cc2OC)cc1	3	-5	-9	15	8	3
COc1ccc([N+](=O)[O-])cc1NC(=O)C(C)N1CCCC1 (centres undefined)	3	49*	0	2	2	0
COc1ccc(NC(C)=O)cc1NC(=O)CSc1nnc(-c2ccccc2)n1N	0	26*	13	18	0	-3
COc1cccc(NS(=O)(=O)c2ccc3c(c2)C2C=CCC2C(c2ccc(C(=O)O)cc2)N3)c1 (centres undefined)	.	8	1	16	44*	.
O=C1Nc2ccccc2C1(O)c1ccccc1O (centres undefined)	6	7	2	-14	6	1
Cc1cccc(OCC(=O)N(Cc2nnc(-c3ccccc3Cl)o2)C2CC2)c1	1	68*	-2	-13	-8	-4
C/C=C(/C)C(=O)Nc1cccc(C2=NOC3(C2)C[C@@H](C(N)=O)N(C(=O)[C@H]2CCC(=O)N2)C3)c1 (some centres undefined)	0	0	2	6	2	.
Cc1ccc(Cc2c(-c3ccco3)nc3c(C)cc(Br)cn23)cc1	23	21*	1	3	0	.
Cc1ccc(C(C(=O)NC(C)(C)C)N(CC2CCCO2)C(=O)CCC(=O)Nc2ccccn2)cc1 (centres undefined)	0	-1	1	-2	1	-3
O=C(C[C@@H]1CC[C@@H](NC(=O)c2ccccc2)[C@H](CO)O1)NCc1ccc(Oc2ccccc2)cc1	1	.	.	.	.	.
CSc1ccc(/C=C(\C(=O)O)c2ccc(S(=O)(=O)N3CCCC3)s2)cc1	46*	3	3	-5	2	26
CCCNC(=O)N(C)C[C@@H]1Oc2ncc(C#CCc3ccccc3)cc2C(=O)N([C@@H](C)CO)C[C@@H]1C	2	.	.	.	.	.
Cc1noc(C)c1S(=O)(=O)Nc1ccc(C(=O)NC2CCCCCC2)cc1	.	21*	11	14	7	1
COc1cc(OC)c(C(=O)NC2CCCc3ccccc32)cc1OC (centres undefined)	1	1	0	-15	-1	0
Cc1ccc2oc(-c3ccco3)cc(=O)c2c1	1	-3	1	18	-3	2
CN(Cc1ccccc1)C(=O)c1[nH]cnc1C(=O)Nc1ccccc1	1	0	0	9	2	.
CCOc1ccc2[nH]c3c(NCCc4ccc(OC)c(OC)c4)ncnc3c2c1	1	45*	2	1	-7	-3
CC(C)CC(=O)NCCCCc1ccccc1	1	21*	-2	5	3	0
CCOC(=O)C(=O)N/N=C/c1ccco1	36*	1	5	-3	-4	4
O=C(N[C@H]1CC[C@@H](CCNC(=O)C2CCC2)O[C@H]1CO)c1ccccn1	-1	.	.	.	.	.
Cc1cc(C)cc(NC(=O)c2sc3nc4n(c(=O)c3c2C)CCC4)c1	-2	2	-3	4	0	-5
O=C(O)/C(=C\c1cccc(O)c1)c1ccc(S(=O)(=O)N2CCCC2)s1	58*	0	0	0	2	-2
O=C(CSc1ccccn1)Nc1nc2ccccc2s1	.	-2	1	10	-1	27
SMILES	Casp6 inh	UHRF1 binding	MBD2 DNA inh	TDP2 inh	LEDGF integ inh	NSD2 inh
COc1cc(O)c(C(CCN2CCN(c3ccccc3)CC2)c2ccc(N(C)C)cc2)c(OC)c1 (centres undefined)	0	22*	8	12	3	.
CCCC(=O)NC(=S)Nc1sc2c(c1C(N)=O)CCC2	0	5	6	-4	-5	.
Cc1ccc(-c2n[nH]c(=S)n2Cc2ccccc2)cc1	.	2	4	-4	-2	32
Cc1ccc(NS(=O)(=O)c2ccc(Br)s2)nc1	37*	-2	-6	3	-2	0
CN1c2ccc(C3=CCCCC3)cc2[C@@H]2[C@@H](CCN2C(=O)C2CCC2)[C@H]1CO	0	.	.	.	.	.
O=C1CN(C(=O)C2CCCC2)CCN1	24	63*	0	-3	-1	2
O=C(CCN=C1NS(=O)(=O)c2ccccc21)OCC(=O)c1ccccc1	1	32*	0	-1	1	-2
CCOC(=O)c1c(C)oc2c1C(=O)c1ccccc1C2=O	8	3	-1	-6	1	6
CC(NCC(O)c1ccc([N+](=O)[O-])cc1)C12CC3CC(CC(C3)C1)C2 (centres undefined)	-2	22*	-4	5	4	2
CSc1cccc(NC(=S)N(CCCN2CCC(C)CC2)Cc2cccs2)c1	-2	28*	4	7	0	2
COc1ccc(C#Cc2cccc(-c3nc(C(=O)N4CCN(C)CC4)cc4c3[C@@H](CCO)N(S(=O)C(C)(C)C)C4)c2)cc1OC (some centres undefined)	4	.	.	.	.	.
CN1CCN(C(=O)C[C@H]2C[C@H]3c4cc(NC(=O)c5ccc6c(c5)OCO6)ccc4O[C@H]3[C@H](CO)O2)CC1	2	.	.	.	.	.
Nc1nc(SCC(=O)N2N=C3/C(=C\c4ccco4)CCCC3C2c2ccco2)n[nH]1 (centres undefined)	2	-1	-6	-10	2	3
O=C1NC[C@H](CCCCN2C[C@H](Cc3ccc(O)cc3)N(CCc3ccc(O)cc3)C(=O)C2=O)N(Cc2ccccc2)C1=O	9	22*	12	4	0	.
O=C1NC2=C(C(=O)CCC2)C(c2ccc([N+](=O)[O-])cc2)N1 (centres undefined)	.	0	5	3	-1	-1
